In ChEMBL document CHEMBL1148485, “Synthesis and biological evaluation of new selective cytotoxic cyclolignans derived from podophyllotoxin” (J Med Chem, 2004):

Tested on: HeLa
Test: Tested for effect of compound on Sub-G1 cell cycle phase and apoptosis in HeLa cells at a dose of 10E-6 for 48 hr
Type: functional, Homo sapiens
Settings: not given
Outline: (§1)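 HeLa cells grown in DMEM with 10% heat-inactivated FCS, 2 mM L-glutamine, penicillin and gentamicin at 37 °C, 5% CO2. Exposed to compound at 10^-6 to 10^-8 M for 24, 48 or 72 h, untreated controls run in parallel. (3-5) × 10^5 cells fixed overnight in 70% ethanol at 4 °C, then RNase A plus propidium iodide. Phase fractions measured by flow cytometry, with sub-G1 (hypodiploid) cells counted as apoptotic. Three independent experiments.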

| Structure (SMILES) | Activity |
| --- | --- |
| COC(=O)[C@@H]1C(/C=N/c2ccc(OC)cc2)=Cc2cc3c(cc2C1c1cc(OC)c(OC)c(OC)c1)OCO3 (stereo not given in full) | 25.3% |

Tested on: A549
Test: In vitro cytotoxicity against A-549 (human lung carcinoma) cell line.
Type: functional, cell-based
Settings: Homo sapiens, A549

| Structure (SMILES) | IC50 |
| --- | --- |
| COC(=O)[C@@H]1C(/C=N/c2ccc(OC)cc2)=Cc2cc3c(cc2C1c1cc(OC)c(OC)c(OC)c1)OCO3 (stereo not given in full) | 94 nM |

Tested on: HeLa
Test: Tested for effect of compound on Sub-G1 cell cycle phase and apoptosis in HeLa cells at a dose of 10E-8 for 48 hr
Type: functional, Homo sapiens
Settings: not given
Outline: as §1

| Structure (SMILES) | Activity |
| --- | --- |
| COC(=O)[C@@H]1C(/C=N/c2ccc(OC)cc2)=Cc2cc3c(cc2C1c1cc(OC)c(OC)c(OC)c1)OCO3 (stereo not given in full) | 1.9% |

Tested on: HeLa
Test: Tested for effect of compound on S cell cycle phase and apoptosis in HeLa cells at a dose of 10E-8 for 72 hr
Type: functional, Homo sapiens
Settings: not given
Outline: as §1

| Structure (SMILES) | Activity |
| --- | --- |
| COC(=O)[C@@H]1C(/C=N/c2ccc(OC)cc2)=Cc2cc3c(cc2C1c1cc(OC)c(OC)c(OC)c1)OCO3 (stereo not given in full) | 11.4% |

Tested on: HeLa
Test: Tested for effect of compound on Sub-G1 cell cycle phase and apoptosis in HeLa cells at a dose of 10E-8 for 72 hr
Type: functional, Homo sapiens
Settings: not given
Outline: as §1

| Structure (SMILES) | Activity |
| --- | --- |
| COC(=O)[C@@H]1C(/C=N/c2ccc(OC)cc2)=Cc2cc3c(cc2C1c1cc(OC)c(OC)c(OC)c1)OCO3 (stereo not given in full) | 2.7% |

Tested on: HeLa
Test: Tested for effect of compound on G2/M cell cycle phase and apoptosis in HeLa cells at a dose of 10E-6 for 48 hr
Type: functional, Homo sapiens
Settings: not given
Outline: (§2)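 HeLa cells were grown in DMEM with 10% heat-inactivated FCS and 2 mM L-glutamine at 37 °C in 5% CO2. They were exposed to 10^-6 to 10^-8 M for 24, 48 or 72 h. Then (3-5)×10^5 cells were fixed overnight in 70% ethanol at 4 °C, PBS-washed, and given 1 mg/mL RNase A plus 20 µg/mL propidium iodide for 1 h at room temperature. DNA content was read by flow cytometry. Sub-G1 (hypodiploid) % counted as apoptotic. Untreated controls were run in parallel. Representative of three independent experiments.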

| Structure (SMILES) | Activity |
| --- | --- |
| COC(=O)[C@@H]1C(/C=N/c2ccc(OC)cc2)=Cc2cc3c(cc2C1c1cc(OC)c(OC)c(OC)c1)OCO3 (stereo not given in full) | 47.8% |

Tested on: HeLa
Test: Tested for effect of compound on Sub-G1 cell cycle phase and apoptosis in HeLa cells at a dose of 10E-7 for 72 hr
Type: functional, Homo sapiens
Settings: not given
Outline: as §1

| Structure (SMILES) | Activity |
| --- | --- |
| COC(=O)[C@@H]1C(/C=N/c2ccc(OC)cc2)=Cc2cc3c(cc2C1c1cc(OC)c(OC)c(OC)c1)OCO3 (stereo not given in full) | 27.1% |

Tested on: HeLa
Test: Tested for effect of compound on G2/M cell cycle phase and apoptosis in HeLa cells at a dose of 10E-7 for 48 hr
Type: functional, Homo sapiens
Settings: not given
Outline: as §1

| Structure (SMILES) | Activity |
| --- | --- |
| COC(=O)[C@@H]1C(/C=N/c2ccc(OC)cc2)=Cc2cc3c(cc2C1c1cc(OC)c(OC)c(OC)c1)OCO3 (stereo not given in full) | 80.9% |

Tested on: HeLa
Test: Tested for effect of compound on S cell cycle phase and apoptosis in HeLa cells at a dose of 10E-6 for 72 hr
Type: functional, Homo sapiens
Settings: not given
Outline: as §1

| Structure (SMILES) | Activity |
| --- | --- |
| COC(=O)[C@@H]1C(/C=N/c2ccc(OC)cc2)=Cc2cc3c(cc2C1c1cc(OC)c(OC)c(OC)c1)OCO3 (stereo not given in full) | 20.8% |

Tested on: HeLa
Test: Tested for effect of compound on G0/G1 cell cycle phase and apoptosis in HeLa cells at a dose of 10E-7 for 24 hr
Type: functional, Homo sapiens
Settings: not given
Outline: as §2

| Structure (SMILES) | Activity |
| --- | --- |
| COC(=O)[C@@H]1C(/C=N/c2ccc(OC)cc2)=Cc2cc3c(cc2C1c1cc(OC)c(OC)c(OC)c1)OCO3 (stereo not given in full) | 33.5% |

Tested on: HeLa
Test: Tested for effect of compound on G0/G1 cell cycle phase and apoptosis in HeLa cells at a dose of 10E-6 for 48 hr
Type: functional, Homo sapiens
Settings: not given
Outline: as §2

| Structure (SMILES) | Activity |
| --- | --- |
| COC(=O)[C@@H]1C(/C=N/c2ccc(OC)cc2)=Cc2cc3c(cc2C1c1cc(OC)c(OC)c(OC)c1)OCO3 (stereo not given in full) | 20.9% |

Tested on: HeLa
Test: Tested for effect of compound on G0/G1 cell cycle phase and apoptosis in HeLa cells at a dose of 10E-8 for 72 hr
Type: functional, Homo sapiens
Settings: not given
Outline: as §2

| Structure (SMILES) | Activity |
| --- | --- |
| COC(=O)[C@@H]1C(/C=N/c2ccc(OC)cc2)=Cc2cc3c(cc2C1c1cc(OC)c(OC)c(OC)c1)OCO3 (stereo not given in full) | 59.3% |

Tested on: HeLa
Test: Tested for effect of compound on S cell cycle phase and apoptosis in HeLa cells at a dose of 10E-8 for 24 hr
Type: functional, Homo sapiens
Settings: not given
Outline: as §1

| Structure (SMILES) | Activity |
| --- | --- |
| COC(=O)[C@@H]1C(/C=N/c2ccc(OC)cc2)=Cc2cc3c(cc2C1c1cc(OC)c(OC)c(OC)c1)OCO3 (stereo not given in full) | 15.3% |

Tested on: P388
Test: Tested in vitro for antineoplastic activity against P-388 (lymphoid neoplasm from DBA/2 mouse) tumor cell line
Type: functional, cell-based
Settings: not given
Outline: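 P-388 cells seeded at 1 × 10^4 cells/well in MEM–10% FCS containing graded compound concentrations. Incubated 4 days at 37 °C, 10% CO2, 98% humidity. Inhibition scored by inverted microscopy against untreated controls, which were kept in exponential growth. Mean of duplicate wells.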

| Structure (SMILES) | IC50 |
| --- | --- |
| COC(=O)[C@@H]1C(/C=N/c2ccc(OC)cc2)=Cc2cc3c(cc2C1c1cc(OC)c(OC)c(OC)c1)OCO3 (stereo not given in full) | 940 nM |

Tested on: HeLa
Test: Tested for effect of compound on G2/M cell cycle phase and apoptosis in HeLa cells at a dose of 10E-7 for 72 hr
Type: functional, Homo sapiens
Settings: not given
Outline: as §1

| Structure (SMILES) | Activity |
| --- | --- |
| COC(=O)[C@@H]1C(/C=N/c2ccc(OC)cc2)=Cc2cc3c(cc2C1c1cc(OC)c(OC)c(OC)c1)OCO3 (stereo not given in full) | 24.2% |

Tested on: not listed separately
Test: Selectivity index is the ratio of IC50 of P-388 cell line to that of HT-29
Type: functional
Settings: not given

| Structure (SMILES) | Selectivity index |
| --- | --- |
| COC(=O)[C@@H]1C(/C=N/c2ccc(OC)cc2)=Cc2cc3c(cc2C1c1cc(OC)c(OC)c(OC)c1)OCO3 (stereo not given in full) | 100 |

Tested on: HeLa
Test: Tested for effect of compound on G2/M cell cycle phase and apoptosis in HeLa cells at a dose of 10E-8 for 72 hr
Type: functional, Homo sapiens
Settings: not given
Outline: as §1

| Structure (SMILES) | Activity |
| --- | --- |
| COC(=O)[C@@H]1C(/C=N/c2ccc(OC)cc2)=Cc2cc3c(cc2C1c1cc(OC)c(OC)c(OC)c1)OCO3 (stereo not given in full) | 26.6% |

Tested on: HeLa
Test: Tested for effect of compound on G0/G1 cell cycle phase and apoptosis in HeLa cells at a dose of 10E-6 for 24 hr
Type: functional, Homo sapiens
Settings: not given
Outline: as §2

| Structure (SMILES) | Activity |
| --- | --- |
| COC(=O)[C@@H]1C(/C=N/c2ccc(OC)cc2)=Cc2cc3c(cc2C1c1cc(OC)c(OC)c(OC)c1)OCO3 (stereo not given in full) | 2% |

Tested on: HeLa
Test: Tested for effect of compound on Sub-G1 cell cycle phase and apoptosis in HeLa cells at a dose of 10E-6 for 72 hr
Type: functional, Homo sapiens
Settings: not given
Outline: as §1

| Structure (SMILES) | Activity |
| --- | --- |
| COC(=O)[C@@H]1C(/C=N/c2ccc(OC)cc2)=Cc2cc3c(cc2C1c1cc(OC)c(OC)c(OC)c1)OCO3 (stereo not given in full) | 49.4% |

Tested on: HeLa
Test: Tested for effect of compound on S cell cycle phase and apoptosis in HeLa cells at a dose of 10E-7 for 72 hr
Type: functional, Homo sapiens
Settings: not given
Outline: as §1

| Structure (SMILES) | Activity |
| --- | --- |
| COC(=O)[C@@H]1C(/C=N/c2ccc(OC)cc2)=Cc2cc3c(cc2C1c1cc(OC)c(OC)c(OC)c1)OCO3 (stereo not given in full) | 13.6% |
